From ChEMBL document CHEMBL2331221, “Potent elastase inhibitors from cyanobacteria: structural basis and mechanisms mediating cytoprotective and anti-inflammatory effects in bronchial epithelial cells” (J Med Chem, 2013)
Active and inactive are the calls of the source. No cut-off for these calls is given here.

Experiments:
[1] = Inhibition of human pancreatic chymotrypsin assessed as proteolysis using N-succinyl-Ala-Ala-Pro-Phe-p-nitroanilide substrate incubated for 30 mins prior to substrate addition
Homo sapiens = species: Homo sapiens; assay: Inhibition of human pancreatic chymotrypsin assessed as proteolysis using N-succinyl-Ala-Ala-Pro-Phe-p-nitroanilide substrate incubated at 10 uM for 30 mins prior to substrate addition; design: scale not given: the % may be the effect or the level left
Method in brief: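 Pancreatic chymotrypsin, bovine at 100 μg/mL or human at 50 μg/mL; reaction buffer, enzyme and inhibitor (DMSO) incubated 30 min at room temperature, then substrate added (bovine: N-succinyl-Gly-Gly-Phe-pNA; human: N-succinyl-Ala-Ala-Pro-Phe-pNA). Absorbance read at 405 nm; activity from reaction slope relative to solvent control.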

[2] = Antiproteolytic activity against elastase (unknown origin); design: species or system Homo sapiens
Method in brief: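 Inhibitor in DMSO pre-incubated with elastase in Tris-HCl pH 8.0 for 15 min at room temperature. Reaction started with N-succinyl-Ala-Ala-Ala-p-nitroanilide (2 mM in the added substrate solution). Absorbance at 405 nm read every 30 s. Activity is the initial slope of each progress curve, as percent of the uninhibited reaction.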

[3] = Inhibition of porcine pancreatic elastase assessed as proteolysis using N-succinyl-Ala-Ala-Ala-p-nitroanilide substrate incubated for 15 mins prior to substrate addition measured every 30 seconds; design: species or system Sus scrofa
[4] = Inhibition of bovine pancreatic chymotrypsin assessed as proteolysis using N-succinyl-Gly-Gly-Phe-p-nitroanilide substrate incubated for 30 mins prior to substrate addition; design: species or system Bos taurus
[5] = biological target: T1, Neutrophil elastase (Homo sapiens) (UniProt P08246); settings: BEAS2B, 100 uM
T1 sequence (whole entry): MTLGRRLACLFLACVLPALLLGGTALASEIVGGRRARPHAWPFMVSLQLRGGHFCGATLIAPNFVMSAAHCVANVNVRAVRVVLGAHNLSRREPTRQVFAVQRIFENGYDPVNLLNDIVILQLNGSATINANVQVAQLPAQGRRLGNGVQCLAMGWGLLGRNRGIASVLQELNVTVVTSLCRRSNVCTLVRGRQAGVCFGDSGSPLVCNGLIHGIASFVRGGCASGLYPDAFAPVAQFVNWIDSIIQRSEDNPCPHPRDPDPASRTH

[6] = biological target: T1, Neutrophil elastase (Homo sapiens); settings: BEAS2B, 100 uM; remark: listed apart in the source
[7] = biological target: T1, Neutrophil elastase (Homo sapiens); settings: BEAS2B, 100 uM; remark: listed apart in the source

Structure (SMILES)	IC50 [1]	Activity (Homo sapiens)	also measured
C/C=C1\NC(=O)[C@@H](NC(=O)[C@@H](NC(=O)[C@@H](COS(=O)(=O)O)OC)[C@@H](C)CC)[C@@H](C)OC(=O)[C@H]([C@H](C)CC)NC(=O)[C@H](Cc2ccc(O)cc2)N(C)C(=O)[C@H](Cc2ccccc2)N2C(=O)[C@H](CC[C@H]2O)NC1=O [symplostatin 10]	> 10 µM	79.4%	
C/C=C1\NC(=O)[C@@H](NC(=O)[C@@H](NC(=O)[C@H](C)NC(=O)CCC)C(C)C)[C@@H](C)OC(=O)[C@H](C(C)C)NC(=O)[C@H](Cc2ccc(O)cc2)N(C)C(=O)[C@H](Cc2ccccc2)N2C(=O)[C@H](CC[C@H]2O)NC1=O [LYNGBYASTATIN 9]			IC50 [2]: 0.12 µM
C/C=C1\NC(=O)[C@@H](NC(=O)[C@H](CCc2ccc(O)cc2)NC(=O)[C@H](C)NC(=O)[C@H](O)COS(=O)(=O)O)[C@@H](C)OC(=O)[C@H](C(C)C)NC(=O)[C@H](Cc2ccc(O)cc2)N(C)C(=O)[C@H](Cc2ccccc2)N2C(=O)[C@H](CC[C@H]2O)NC1=O [LYNGBYASTATIN 4]	> 10 µM	72.2%	
CC(C)(C)C(=O)Oc1ccc(S(=O)(=O)Nc2ccccc2C(=O)NCC(=O)O)cc1	> 10 µM	55.1%	IC50 [3]: 2.81 µM; IC50 [4]: 4.08 µM; inhibition [5]: Active; inhibition [6]: Active; inhibition [7]: Active
C/C=C1\NC(=O)[C@@H](NC(=O)[C@@H](NC(=O)[C@@H](COS(=O)(=O)O)OC)C(C)C)[C@@H](C)OC(=O)[C@H]([C@H](C)CC)NC(=O)[C@H](Cc2ccc(O)cc2)N(C)C(=O)[C@H](Cc2ccccc2)N2C(=O)[C@H](CC[C@H]2O)NC1=O [symplostatin 8]	> 10 µM	69%	
C/C=C1\NC(=O)[C@@H](NC(=O)[C@@H](NC(=O)[C@@H](COS(=O)(=O)O)OC)C(C)C)[C@@H](C)OC(=O)[C@H](C(C)C)NC(=O)[C@H](Cc2ccc(O)cc2)N(C)C(=O)[C@H](Cc2ccccc2)N2C(=O)[C@H](CC[C@H]2O)NC1=O [symplostatin 9]	> 10 µM	73.9%	
C/C=C1\NC(=O)[C@@H](NC(=O)[C@@H](NC(=O)[C@@H](COS(=O)(=O)O)OC)[C@@H](C)CC)[C@@H](C)OC(=O)[C@H]([C@H](C)CC)NC(=O)[C@H](Cc2ccccc2)N(C)C(=O)[C@H](Cc2ccccc2)N2C(=O)[C@H](CC[C@H]2O)NC1=O [symplostatin 7]	> 10 µM	70.7%	
C/C=C1\NC(=O)[C@@H](NC(=O)[C@@H](NC(=O)[C@H](C)NC(C)=O)C(C)C)[C@@H](C)OC(=O)[C@H](C(C)C)NC(=O)[C@H](Cc2ccc(O)cc2)N(C)C(=O)[C@H](Cc2ccccc2)N2C(=O)[C@H](CC[C@H]2O)NC1=O [LYNGBYASTATIN 8]			IC50 [2]: 0.12 µM
C/C=C1\NC(=O)[C@@H](NC(=O)[C@@H](NC(=O)[C@@H](COS(=O)(=O)O)OC)C(C)C)[C@@H](C)OC(=O)[C@H](C(C)C)NC(=O)[C@H](Cc2ccccc2)N(C)C(=O)[C@H](Cc2ccccc2)N2C(=O)[C@H](CC[C@H]2O)NC1=O [symplostatin 6]	> 10 µM	90.6%	
